This is a sample that favours compounds with a hit; in the whole collection about 4.9% have one here.
NF-kB expr up: compounds increasing NF-kB expression in human neuronal cells | fold change at 12.5 µM | NF-kB reporter expression; stronger effect = higher value | hit rate 1.6% among 190,000; in the data active = fold change above about 3.3
STAT1 inh: STAT1 signaling inhibition | NIH 3T3 STAT1-luciferase reporter, IFN-gamma, luminescence | inhibition, % at 5.5 µM | hit rate 0.35% among 200,000;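 active = inhibition above a set limit, the mean inhibition across all tested compounds plus 3 SD, cut at about 34% in these data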;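 also: 0% = IFN-gamma with DMSO and 100% = IFN-gamma with 300 µM nifuroxazide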
APP 5'UTR act: APP 5'UTR luciferase reporter activation; SH-SY5Y APP 5'UTR luciferase reporter, luminescence; zero percent = DMSO vehicle wells; activation, % at 2 µM; hit rate 1% among 190,000; AID 1276;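 active = activation above a set limit, based on mean plus 3 SD of controls, cut at about 140% in these data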
STAT3 activator: activators of IL-6 induced STAT3 signaling | U3A cells, IL-6 STAT3-luciferase reporter, luminescence; 100% = signal with IL-6 EC80 alone | activation (% of control), % at 5.6 µM | hit rate 0.91% among 190,000 | AID 871;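 active = activation above the screen-wide mean of compound activation plus 3 SD, cut at about 130% in these data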;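 also: 0% = background luminescence of wells with medium and substrate only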
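Material: STAT3-luciferase reporter U3A cells; Probe or stimulus: IL-6 (33 ng/mL); Incubation: compound pre-incubation 1 h before IL-6, then 6 h stimulation at 37 °C; Technique: luminescence from STAT3-driven luciferase reporter; Evaluation: % activation versus median of IL-6-stimulated wells; Controls: IL-6-only high control.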
STAT3 blocker: reduces IL-6 driven STAT3 reporter signal; U3A cells, IL-6 STAT3-luciferase reporter, luminescence; host cell line lacks STAT1; inhibition, % at 5.5 µM; hit rate 0.89% among 190,000;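 active = inhibition above the mean inhibition across all screened compounds plus 3 SD, cut at about 44% in these data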;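 also: 0% = DMSO only wells and 100% = 100 µM nifuroxazide control wells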
STAT1 activator: activators of IFN-gamma induced STAT1 signaling | hit rate 2.6% among 200,000 | NIH 3T3 STAT1-luciferase reporter, luminescence; 100% = IFN-gamma alone, no compound | activation (% of control), % at 5.5 µM;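 active = activation above the screen-wide mean activation plus 3 SD, cut at about 130% in these data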;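 also: raw ratio to IFN-gamma control signal so 100% means no change and 0% no light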
An asterisk follows results filed as active; . = no result shown.

SMILES	NF-kB expr up	STAT1 inh	APP 5'UTR act	STAT3 activator	STAT3 blocker	STAT1 activator
COc1cc(C2Nc3ccccc3C(=O)N2c2ccccc2)ccc1O (configuration not stated)	2.1	-17	20	133*	-38	114
C(=N\NC1=Nc2cccc3cccc1c23)/c1ccccn1	6.2*	-89	78	157*	-56	182*
Brc1ccc(-c2nc3ccccc3s2)s1	6.8*	-41	115	105	4	137*
O=C(NNC(=S)Nc1ccc(Cl)cc1)c1cccs1	1.8	-35	53	91	15	131*
O=S(=O)(O)c1nnc2sc3ccccc3n12	1.4	1	7	100	3	99
Cc1nc(NC(=O)Nc2ccc(Cl)cc2)sc1C	1.9	-48	101	94	18	143*
NC(=O)c1ccsc1NC(=O)CSc1nnc(Nc2ccccc2)s1	0.75	9	2	102	5	91
N#C/C(=C\c1ccc([N+](=O)[O-])cc1)c1ccccn1	2.6	-36	25	83	22	132*
CC(C)(C)NC(=O)C(=O)NNC(=O)c1cccc(F)c1	.	-10	17	100	6	109
Oc1ccc2ccccc2c1/C=N/Nc1nnc(-c2ncc[nH]2)c2ccccc12	0.8	29	6	84	24	74
Fc1ccc(C2c3[nH]c4ccccc4c3CCN2Cc2cccn2-c2ncccn2)cc1 (configuration not stated)	1.4	10	17	102	-1	89
Cc1cccc(-c2nsc(SCC(=O)Nc3nccs3)n2)c1	1.4	-2	19	103	0	102
Cc1cc2c(nc1C)CCCN2C[C@@H](C)O/N=C1/[C@H]2CCn3c(=O)n(-c4ccccc4)c(=O)n3[C@H]2[C@H](O)[C@@H]2O[C@H]12	3.4*	0	-11	103	-6	100
CCN(CC)c1ccc(/C=N/N2CCOCC2)cc1	3.2	-44	48	124	-18	139*
Cc1cc(C(=O)Cn2nnc3ccccc3c2=O)c(C)n1-c1ccccc1F	1.7	-32	197*	86	22	129*
COc1ccc(/C=C2\SC(=O)N(CCNC(=O)Cn3cnnn3)C2=O)cc1	3.7*	-41	118	124	-21	138*
O=C(NCCCc1ccccc1)c1ccccc1	2	-32	21	111	-8	129*
Cc1ccc2nc(/C(C#N)=C\c3ccc(N4CCOCC4)o3)[nH]c2c1	2.5	-50	121	89	16	145*
Cc1nsc(Nc2ccc([N+](=O)[O-])cc2)c1C#N	1.1	30	-11	66	42	71
CCN(CC)c1ccc(/C=N/N2CCOCC2)c(O)c1	2.8	-48	55	101	3	142*
Cc1c(C(=O)O)oc2c1/C(=N\O)CC(C)(C)C2	1	-8	-1	103	-3	107
CN(C(=O)COc1ccc(Cl)cc1)c1nnc(C23CC4CC(CC(C4)C2)C3)s1	1.2	-5	4	.	.	103
O=C1C(C=NCc2ccncc2)=C(O)c2ccccc21	1.1	-5	17	108	-4	105
Cc1ccc(OCC(=O)Nc2ccc(N(C)C)cc2)cc1	1	9	12	100	5	91
COc1cccc(-c2c(C#N)c(N)nc3c2c(=O)nc2sccn23)c1	0.87	10	4	101	3	90
SMILES	NF-kB expr up	STAT1 inh	APP 5'UTR act	STAT3 activator	STAT3 blocker	STAT1 activator
Nc1cc(=O)[nH]c(SCc2nnnn2-c2ccc(Cl)cc2)n1	0.95	3	9	104	0	97
O=S(=O)(C/C(=C/CO)S(=O)(=O)c1ccccc1)c1ccccc1	0.93	-175	-80	62	48*	260*
COc1ccc2oc(=O)c(/C(C)=N/Nc3nc(-c4cc(C)ccc4C)cs3)cc2c1	1	-2	-7	107	-4	102
CN1C(=O)C2C(c3ccc(N(C)C)cc3)NN(Cc3ccccc3)C2C1=O (configuration not stated)	0.92	-1	-13	90	19	101
COc1ccc(NC(=O)CN2CCC(C(N)=O)(N3CCCCC3)CC2)c(OC)c1	0.97	-1	9	99	6	97
Cc1ccc2c(n1)sc1c(-c3ccccc3)c(C#N)c(N)nc12	1	0	0	135*	-35	100
